Active and inactive are the calls of the source. The calls are words filed in the database; no cut-off is given here.
How the values were obtained:
[1] = target: Butyrylcholinesterase (Rattus norvegicus) (UniProt Q9JKC1); test: Inhibition of BuChE in rat serum at 40 uM using butyrylthiocholine iodide as substrate after 20 mins by Ellman's method
[2] = organism: Rattus norvegicus; test: Selectivity index, ratio of IC50 for BuChE in rat serum to IC50 for AChE in rat cortex homogenate; type: tissue-based
[3] = target: T1, Amine oxidase [flavin-containing] A (Homo sapiens, UniProt P21397); test: Inhibition of recombinant human MAOA using p-tyramine as substrate preincubated for 15 mins followed by substrate addition measured after 15 mins by Amplex red reagent based fluorescence assay
T1 sequence (P21397 whole entry): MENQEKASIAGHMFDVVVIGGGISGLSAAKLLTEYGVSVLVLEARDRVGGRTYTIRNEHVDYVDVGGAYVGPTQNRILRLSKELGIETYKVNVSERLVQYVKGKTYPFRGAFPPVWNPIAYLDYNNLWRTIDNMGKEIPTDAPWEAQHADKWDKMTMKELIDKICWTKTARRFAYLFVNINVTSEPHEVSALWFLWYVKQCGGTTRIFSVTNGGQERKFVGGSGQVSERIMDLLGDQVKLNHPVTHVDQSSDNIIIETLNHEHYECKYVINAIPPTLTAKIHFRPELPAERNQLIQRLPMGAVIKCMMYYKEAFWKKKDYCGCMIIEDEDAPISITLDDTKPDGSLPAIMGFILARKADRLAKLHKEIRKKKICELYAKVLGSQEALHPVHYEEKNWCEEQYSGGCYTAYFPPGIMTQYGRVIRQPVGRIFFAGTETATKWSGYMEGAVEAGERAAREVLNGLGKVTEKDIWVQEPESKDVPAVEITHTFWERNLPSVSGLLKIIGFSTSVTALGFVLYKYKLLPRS

[4] = target: T1, Amine oxidase [flavin-containing] A; test: Inhibition of recombinant human MAOA at 50 uM using p-tyramine as substrate preincubated for 15 mins followed by substrate addition measured after 15 mins by Amplex red reagent based fluorescence assay; settings: 0.25 h
Outline: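 Recombinant human MAO-A (12.5 µg/mL) or MAO-B (75 µg/mL) preincubated 15 min at 37 °C with compound (diluted from 10 mM DMSO stock in 50 mM KH2PO4, pH 7.4). Amplex Red working solution added: 2 mM p-tyramine (MAO-A) or benzylamine (MAO-B), 2 U/mL HRP. After 15 min at 37 °C, fluorescence read (ex 545/em 590), background from enzyme-free wells subtracted.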

[5] = Antioxidant activity assessed as trolox equivalent of AAPH radical scavenging activity preincubated for 10 mins followed by AAPH addition measured every 2 mins for 180 mins by ORAC-FL assay; type: functional
Outline: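 Compound at 20 µM (diluted from 10 mM DMSO stock in 75 mM phosphate, pH 7.4) with fluorescein (0.117 µM diluted) for 10 min at 37 °C, then AAPH (40 mM solution) added. Fluorescence (ex 485/em 535) read every 2 min for 180 min. […] Triplicate wells, ≥3 runs.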

[6] = Metal chelating activity assessed as compound-Cu2+ complex formation at 40 uM in presence of CuCl2 after 30 mins by UV-visible spectrophotometric analysis
Outline: (§1)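 UV–vis spectra (200–500 nm) of compound at 40 µM final, alone or with CuCl2, FeSO4, FeCl3 or ZnCl2 (20 µM final), after 30 min in 20 mM HEPES, 150 mM NaCl, pH 7.4, at room temperature.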

[7] = Metal chelating activity assessed as compound-Fe2+ complex formation at 40 uM in presence of FeSO4 after 30 mins by UV-visible spectrophotometric analysis; outline: as §1
[8] = Metal chelating activity assessed as compound-Fe3+ complex formation at 40 uM in presence of FeCl3 after 30 mins by UV-visible spectrophotometric analysis; outline: as §1
[9] = Inhibition of Cu2+-induced amyloid beta (1 to 42 residues) (unknown origin) aggregation assessed as reduction in amyloid beta fibril load at 50 uM after 24 hrs by phosphotungstic acid staining-based transmission electron microscopic method
Outline: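 Aβ1-42 (25 µM) ± CuCl2 (25 µM) ± compound (50 µM) in HEPES/NaCl pH 6.6, incubated 24 h at 37 °C. Aliquots placed on carbon-coated copper grids for 30 min, stained 20 s with 2% phosphotungstic acid, imaged by TEM. Clioquinol as comparator.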

[10] = system: Cortical neurone; test: Cytotoxicity against E17 Sprague-Dawley rat primary cortical neurons at 10 to 30 uM after 24 hrs by MTT assay; type: cell-based
[11] = system: Cortical neurone; test: Cytotoxicity against E17 Sprague-Dawley rat primary cortical neurons at 100 uM after 24 hrs by MTT assay; type: cell-based
Outline: (§2)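 Primary cortical neurons from E17 SD rat embryos, trypsin-dissociated and cultured 9 days in neurobasal/B27 on poly-L-lysine (3×10^4 cells/well). Treated at 10, 30 and 100 µM for 24 h, with donepezil as reference. MTT (5 mg/mL, 10 µL) for 4 h at 37 °C, absorbance 490 nm, viability as % of vehicle-treated cells; mean ± SEM.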

[12] = system: Cortical neurone; test: Cytotoxicity against E17 Sprague-Dawley rat primary cortical neurons at 100 uM after 24 hrs by MTT assay relative to donepezil; type: cell-based; outline: as §2
[13] = system: Mus musculus; test: Reversal of scopolamine-induced dementia in ICR mouse assessed as decrease in frequent error incidences at 30 mg/kg, po administered 40 mins prior to scopolamine-challenge by water maze test; type: functional, organism-based
Outline: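 Test compound as HCl salt, 30 mg/kg intragastric, given 40 min before scopolamine (4.5 mg/kg i.p.), which was given 20 min before the water maze. Escape latency and errors (entries into no-exit paths) recorded; mean ± SEM.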

Butyrylcholinesterase (Rattus norvegicus), sequence (Q9JKC1 as listed by the source): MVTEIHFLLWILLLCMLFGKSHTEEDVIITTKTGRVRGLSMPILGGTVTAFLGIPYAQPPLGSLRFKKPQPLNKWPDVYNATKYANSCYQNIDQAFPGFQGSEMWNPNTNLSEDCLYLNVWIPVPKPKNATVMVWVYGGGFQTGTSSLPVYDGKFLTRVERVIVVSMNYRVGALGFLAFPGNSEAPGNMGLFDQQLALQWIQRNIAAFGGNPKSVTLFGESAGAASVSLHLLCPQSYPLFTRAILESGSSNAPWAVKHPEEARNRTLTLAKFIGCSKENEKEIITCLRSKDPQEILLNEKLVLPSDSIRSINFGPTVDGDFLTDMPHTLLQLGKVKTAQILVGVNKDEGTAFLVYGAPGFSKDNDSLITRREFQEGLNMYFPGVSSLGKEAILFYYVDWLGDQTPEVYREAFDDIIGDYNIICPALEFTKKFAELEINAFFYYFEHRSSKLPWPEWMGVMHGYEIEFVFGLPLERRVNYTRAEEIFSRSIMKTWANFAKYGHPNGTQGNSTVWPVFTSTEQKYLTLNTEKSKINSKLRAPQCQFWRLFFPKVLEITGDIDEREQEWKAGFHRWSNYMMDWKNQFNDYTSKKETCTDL

`C#CCN(C)Cc1cn(-c2cc(NC(=S)NCC)ncn2)cn1` gave an inhibition [1] of 12.6%, a Ratio IC50 [2] of over 123 and an IC50 [3] of over 50 µM. For the same compound, the inhibition at 50 µM [4] was 20.2%, the Activity (umolequiv/umol) [5] was 1.13 and the Activity [6] was “Active”. For the same compound, the Activity [7] was “inactive”, the Activity [8] was “inactive” and the inhibition [9] was “Active”. The Activity [10] was “Non-Toxic”, the Activity [11] was “Toxic” and the Activity [12] was “Non-Toxic”. For the same compound, the Activity [13] was “Active”.
